# Test results from ChEMBL document CHEMBL1123822, “Lysosomotropic agents. 7. Broad-spectrum antifungal activity of lysosomotropic detergents” (1987).
# Key:
# Format in all cases: functional
# [1] = test system: Cercospora beticola; test: The compound was evaluated for zone inhibition against Cercospora beticola (MF4608) using disk diffusion assay; 8 hazy
# Outline: (§1)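 Disk diffusion: 25 μL of 250 μg/mL drug in methanol on 6.2 mm paper disks, dried at room temperature, placed on seeded agar and rewet with 25 μL 10% aqueous Me₂SO. Zones were read after overnight incubation, ±1 mm. Media were unbuffered, pH ca. 4.5–5.6: potato dextrose agar for filamentous fungi, Sabouraud dextrose for yeasts, unless YNB (76 mM ammonium sulfate, sole nitrogen source) or YED is named. Zone edges were scored fuzzy, slightly hazy, hazy or very hazy.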
# [2] = test system: Ophiostoma ulmi; test: The compound was evaluated for zone inhibition against Ceratocystis ulmi (MF4042) using disk diffusion assay; 12 slightly hazy; outline: as §1
# [3] = test system: Candida albicans; test: The compound was tested for antifungal activity against Candida albicans MY1058 using agar dilution assay
# Outline: (§2)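 Standardized agar dilution in Kimmig agar with 5% glycerol. Lysosomotropic detergents solubilized in 10% Me₂SO. Twofold serial dilutions in sterile distilled water gave final agar concentrations of 128 to 0.06 μg/mL. Stated error ±1 dilution stage.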
# [4] = test system: Saccharomyces cerevisiae; test: The compound was evaluated for mean zone diameter (inhibition) against yeast at the concentration of 500 ug/mL
# Outline: (§3)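 Disk diffusion: drug in methanol spotted on 6.2 mm paper disks (25 μL/disk), dried at room temperature, laid on seeded agar, rewet with 25 μL 10% aqueous Me₂SO; zones read after overnight incubation. Unbuffered acidic media (pH ca. 4.5–5.6). Panel of 21 yeasts and 21 filamentous fungi; zones of 0 mm excluded from means.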
# [5] = test system: Penicillium italicum; test: The compound was tested for antifungal activity against Penicillium italicum MF2819 using agar dilution assay
# Outline: (§4)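 Standardized agar dilution on Kimmig agar with 5% glycerol. Detergents solubilized in 10% Me2SO; desoxycholate-stabilized amphotericin B diluted and titrated in sterile distilled water. Twofold dilutions in sterile distilled water gave final agar concentrations of 128 to 0.06 μg/mL. Error limit ±1 dilution stage.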
# [6] = test system: Candida tropicalis; test: The compound was tested for antifungal activity against Candida tropicalis MY1011 using agar dilution assay; outline: as §4
# [7] = test system: Nakaseomyces glabratus; test: The compound was tested for antifungal activity against Torulopsis glabrata MY1059 using agar dilution assay; outline: as §4
# [8] = test system: Saccharomyces cerevisiae; test: The compound was evaluated for mean zone diameter (inhibition) against yeast at the concentration of 125 ug/mL
# Outline: (§5)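 Filter-paper disk diffusion (6.2 mm disks) with drug in methanol at the stated level, 25 μL per disk. Disks were air-dried at room temperature, laid on seeded agar, rewet with 25 μL 10% aqueous Me₂SO and incubated overnight. Media were unbuffered, pH ca. 4.5–5.6. The panel was 21 yeasts and 21 filamentous fungi. Zones of 0 mm were excluded from means.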
# [9] = test system: Saccharomyces cerevisiae; test: The compound was evaluated for mean zone diameter (inhibition) against yeast at the concentration of 62.5 ug/mL; outline: as §5
# [10] = test system: Fusarium oxysporum; test: The compound was evaluated for zone inhibition against Fusarium oxysporum (MF4014) using disk diffusion assay; 15 Fuzzy edges
# Outline: (§6)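 Filter-paper disks (6.2 mm) loaded with 25 μL of a 250 μg/mL methanol solution, dried at room temperature, laid on seeded agar and rewet with 25 μL 10% aqueous Me₂SO. Media were unbuffered, pH ca. 4.5–5.6: potato dextrose agar for filamentous fungi, sabouraud dextrose agar for yeasts, unless noted. Inhibition zone diameter read after overnight incubation, ±1 mm. Zone edges scored fuzzy, slightly hazy, hazy or very hazy.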
# [11] = test system: Saccharomyces cerevisiae; test: The compound was evaluated for mean zone diameter (inhibition) against yeast at the concentration of 1000 ug/mL; outline: as §3
# [12] = test system: Trichoderma viride; test: The compound was evaluated for zone inhibition against Trichoderma lignorum (MF3560) using disk diffusion assay; 13 Fuzzy edges; outline: as §6
# [13] = test system: Candida parapsilosis; test: The compound was tested for antifungal activity against Candida parapsilosis MY1009 using agar dilution assay; details: Lodderomyces parapsilosis; outline: as §2
# [14] = test system: Candida albicans; test: The compound was tested for antifungal activity against Candida stellatoidea MY1017 using agar dilution assay; outline: as §4
# [15] = test system: Diutina rugosa; test: The compound was tested for antifungal activity against Candida rugosa MY1022 using agar dilution assay; outline: as §2
# [16] = test system: Rhizomucor miehei; test: The compound was evaluated for zone inhibition against Rhizomucor miehei (MF4784) using disk diffusion assay; 9 hazy; outline: as §6
# [17] = test system: Candida albicans; test: The compound was tested for antifungal activity against Candida albicans My1029 using agar dilution assay; outline: as §2
# [18] = test system: Saccharomyces cerevisiae; test: The compound was evaluated for mean zone diameter (inhibition) against yeast at the concentration of 250 ug/mL; outline: as §5
# [19] = test system: Papiliotrema laurentii; test: The compound was evaluated for zone inhibition against Cryptococcus laurentii MY1073 using disk diffusion assay; outline: as §1
# [20] = test system: Candida albicans; test: The compound was tested for antifungal activity against Candida albicans MY1055 using agar dilution assay; outline: as §2
# [21] = test system: Kluyveromyces marxianus; test: The compound was evaluated for zone inhibition against Kluyveromyces fragilis MY1113 using disk diffusion assay; 15 slightly hazy; outline: as §6
# [22] = test system: Papiliotrema laurentii; test: The compound was evaluated for zone inhibition against Cryptococcus laurentii MY1074 using disk diffusion assay; 7 very hazy; outline: as §6
# [23] = test system: Saccharomyces cerevisiae; test: The compound was evaluated for zone inhibition against Saccharomyces cerevisiae YED MY34 using disk diffusion assay; 8 slightly hazy; outline: as §6
# [24] = test system: Meyerozyma guilliermondii; test: The compound was tested for antifungal activity against Candida guilliermondii MY1019 using agar dilution assay; outline: as §2
# [25] = test system: Penicillium; test: The compound was evaluated for zone inhibition against Penicillium sp (MF5020) using disk diffusion assay; 15 Fuzzy edges; outline: as §6
# [26] = test system: Cryptococcus neoformans; test: The compound was tested for antifungal activity against Cryptococcus neoformans MY1146 using agar dilution assay; outline: as §4
# [27] = test system: Penicillium; test: The compound was evaluated for zone inhibition against Penicillium sp (MF5016) using disk diffusion assay; 18 Fuzzy edges; outline: as §6
# [28] = test system: Nakaseomyces glabratus; test: The compound was evaluated for zone inhibition against Torulopsis glabrata MY1062 using disk diffusion assay; 7 very hazy; outline: as §6
# [29] = test system: Aspergillus fumigatus; test: The compound was tested for antifungal activity against Aspergillus fumigatus MF4839 using agar dilution assay; outline: as §2
# [30] = test system: Candida albicans; test: The compound was tested for antifungal activity against Candida albicans MY1013 using agar dilution assay; outline: as §2
# [31] = test system: Saccharomyces cerevisiae; test: The compound was evaluated for zone inhibition against Saccharomyces cerevisiae MY410 using disk diffusion assay; outline: as §6
# [32] = test system: Candida parapsilosis; test: The compound was tested for antifungal activity against Candida parapsilosis MY1010 using agar dilution assay; details: Lodderomyces parapsilosis; outline: as §2
# [33] = test system: Cryptococcus neoformans; test: The compound was tested for antifungal activity against Cryptococcus neoformans MY1051 using agar dilution assay; outline: as §4
# [34] = test system: Cephalosporium; test: The compound was evaluated for zone inhibition against Cephalosporium sp (MF4641) using disk diffusion assay; 12 slightly hazy; outline: as §1
# [35] = test system: Candida tropicalis; test: The compound was tested for antifungal activity against Candida tropicalis MY1012 using agar dilution assay; outline: as §4
# [36] = test system: Penicillium; test: The compound was evaluated for zone inhibition against Penicillium sp (MF5014) using disk diffusion assay; 17 slightly hazy; outline: as §6
# [37] = test system: Trichoderma; test: The compound was evaluated for zone inhibition against Trichoderma sp (MF4064) using disk diffusion assay; 16 Fuzzy edges; outline: as §6
# [38] = test system: Ustilago maydis; test: The compound was evaluated for zone inhibition against Ustilago zeae (MF1996) using disk diffusion assay; 14 slightly hazy; outline: as §6
# [39] = test system: Pichia kudriavzevii; test: The compound was tested for antifungal activity against Candida krusei MY1020 using agar dilution assay; outline: as §2
# [40] = test system: Candida albicans; test: The compound was tested for antifungal activity against Candida albicans MY0992 using agar dilution assay; outline: as §2
# [41] = test system: Saccharomyces cerevisiae; test: The compound was tested for antifungal activity against Saccharomyces cerevisiae MY1027 using agar dilution assay; outline: as §4
# [42] = test system: Aspergillus flavus; test: The compound was tested for antifungal activity against Aspergillus flavus MF0383 using agar dilution assay; outline: as §2
# [43] = test system: Kluyveromyces marxianus; test: The compound was evaluated for zone inhibition against Candida pseudotropicalis MY1100 using disk diffusion assay; 19 slightly hazy; outline: as §1
# [44] = test system: Naganishia albida; test: The compound was evaluated for zone inhibition against Cryptococcus albidus MY1070 using disk diffusion assay; 9 very hazy; outline: as §1
# [45] = test system: Kluyveromyces marxianus; test: The compound was tested for antifungal activity against Candida pseudotropicalis MY1040 using agar dilution assay; outline: as §2
# [46] = test system: Papiliotrema laurentii; test: The compound was evaluated for zone inhibition against Cryptococcus laurentii MY1077 using disk diffusion assay; 9 hazy; outline: as §6
# [47] = test system: Phoma; test: The compound was evaluated for zone inhibition against Phoma sp (MF4332) using disk diffusion assay; 13 slightly hazy; outline: as §6
structure (smiles),measurement,setting,value
CCCCCCCCCCCCN1CCOCC1,Inhibition zone,[1],8 mm
same,Inhibition zone,[2],17 mm
same,MIC,[3],32 µg/mL
same,Inhibition zone,[4],12.8 mm
same,MIC,[5],32 µg/mL
same,MIC,[6],32 µg/mL
same,MIC,[7],64 µg/mL
same,Inhibition zone,[8],10.2 mm
same,Inhibition zone,[9],8.6 mm
same,Inhibition zone,[10],15 mm
same,Inhibition zone,[11],19 mm
same,Inhibition zone,[12],13 mm
same,MIC,[13],64 µg/mL
same,MIC,[14],32 µg/mL
same,MIC,[15],32 µg/mL
same,Inhibition zone,[16],9 mm
same,MIC,[17],32 µg/mL
same,Inhibition zone,[18],11.4 mm
same,Inhibition zone,[19],0 mm
same,MIC,[20],32 µg/mL
same,Inhibition zone,[21],15 mm
same,Inhibition zone,[22],7 mm
same,Inhibition zone,[23],8 mm
same,MIC,[24],32 µg/mL
same,Inhibition zone,[25],15 mm
same,MIC,[26],32 µg/mL
same,Inhibition zone,[27],18 mm
same,Inhibition zone,[28],7 mm
same,MIC,[29],64 µg/mL
same,MIC,[30],32 µg/mL
same,Inhibition zone,[31],0 mm
same,MIC,[32],16 µg/mL
same,MIC,[33],16 µg/mL
same,Inhibition zone,[34],12 mm
same,MIC,[35],16 µg/mL
same,Inhibition zone,[36],17 mm
same,Inhibition zone,[37],16 mm
same,Inhibition zone,[38],14 mm
same,MIC,[39],32 µg/mL
same,MIC,[40],64 µg/mL
same,MIC,[41],32 µg/mL
same,MIC,[42],64 µg/mL
same,Inhibition zone,[43],19 mm
same,Inhibition zone,[44],9 mm
same,MIC,[45],32 µg/mL
same,Inhibition zone,[46],9 mm
same,Inhibition zone,[47],13 mm
